Assay results: ChEMBL document CHEMBL4007470, “Discovery of a 2'-fluoro-2'-C-methyl C-nucleotide HCV polymerase inhibitor and a phosphoramidate prodrug with favorable properties” (Bioorg Med Chem Lett, 2017)
pEC50, pIC50: −log10 of the molar value.

Legend:
Plasma = experiment: Half life in human plasma at 2 uM by LC-MS/MS analysis; assay type: ADME, cell-free; conditions: 2 µM
Procedure, shortened: (§1)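 Compound at 2 μM incubated in plasma at 37 °C for up to 4 h. Aliquots quenched with 9 volumes of acetonitrile containing internal standard, then centrifuged. Supernatant analysed by LC-MS/MS.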

[1] = Hepatic extraction in hamster liver S9 fractions at 2 uM by LC-MS/MS analysis; assay type: ADME; conditions: cricetinae, s9, 2 µM; 2 µM
Procedure, shortened: (§2)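 Compound at 2 μM incubated with S9 fractions at 37 °C for 90 min with NADPH and UDPGA. Quenched with aqueous acetonitrile/methanol containing internal standard and analysed by LC-MS/MS. Half-life from an exponential fit assuming first-order kinetics. Hepatic extraction predicted from half-life using the well-stirred model.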

[2] = Half life in hamster intestinal S9 fractions at 2 uM by LC-MS/MS analysis; assay type: ADME, Intestine; conditions: cricetinae, s9, 2 µM; 2 µM
[3] = Half life in hamster plasma at 2 uM by LC-MS/MS analysis; assay type: ADME, cell-free; conditions: cricetinae, 2 µM; procedure, shortened: as §1
[4] = Permeability of the compound from basolateral to apical side in human Caco2 cells at 10 uM; assay type: ADME, cell-based, Caco-2; conditions: caco-2, 10 µM, 10 µM
Procedure, shortened: (§3)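 Caco-2 permeability at 10 μM compound, measured in apical-to-basolateral and basolateral-to-apical directions.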

Hepatitis C virus [5] = experiment: Antiviral activity against HCV genotype 4a infected in human HuH7 cells by luciferase reporter gene assay; assay type: functional, cell-based, Hepacivirus hominis
Liver = experiment: Hepatic extraction in human liver S9 fractions at 2 uM by LC-MS/MS analysis; assay type: ADME; conditions: s9, 2 µM, 2 µM; procedure, shortened: as §2
[6] = Permeability of the compound from apical to basolateral side in human Caco2 cells at 10 uM; assay type: ADME, cell-based, Caco-2; conditions: caco-2, 10 µM, 10 µM; procedure, shortened: as §3
Hepatitis C virus [7] = experiment: Antiviral activity against HCV genotype 1b infected in human HuH7 cells by luciferase reporter gene assay; assay type: functional, cell-based, Hepacivirus hominis
Procedure, shortened: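 Luciferase-reporter genotype 1b subgenomic replicon in Huh-7 cells; EC50 is concentration giving 50% inhibition. Values are averages of at least three repeats.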

Hepatitis C virus [8] = experiment: Antiviral activity against HCV genotype 1a infected in human HuH7 cells by luciferase reporter gene assay; assay type: functional, cell-based, Hepacivirus hominis, subtype 1a
Huh-7 = experiment: Cytotoxicity against human HuH7 cells; assay type: cell-based
[9] = Prodrug activation in human HuH7 cells infected with HCV genotype 1b assessed as ((2R,3R,4R,5R)-5-(4-aminoimidazo[1,2-f][1,2,4]triazin-7-yl)-5-cyano-4-fluoro-3-hydroxy-4-methyltetrahydrofuran-2-yl)methyl tetrahydrogen triphosphate level per million cells at 10 uM after 6 hrs by LC-MS/MS analysis; assay type: cell-based; conditions: huh-7, 6 h
Procedure, shortened: (§4)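 HCV genotype 1b replicon Huh-7 cells (DMEM with glutaMAX, 10% heat-inactivated FBS, penicillin-streptomycin, G418) grown to confluency (0.88×10^6 cells/well), exposed continuously to prodrug at 10 μM for up to 24 h; washed in ice-cold saline, extracted into 70% methanol overnight, dried, resuspended in 1 mM ammonium phosphate pH 8.5; triphosphate quantified by LC-MS/MS; LLOQ 0.137 pmol/million cells; duplicate wells, single experiment.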

[10] = Prodrug activation in human HuH7 cells infected with HCV genotype 1b assessed as ((2R,3R,4R,5R)-5-(4-aminoimidazo[1,2-f][1,2,4]triazin-7-yl)-5-cyano-4-fluoro-3-hydroxy-4-methyltetrahydrofuran-2-yl)methyl tetrahydrogen triphosphate level per million cells at 10 uM after 2 hrs by LC-MS/MS analysis; assay type: cell-based; conditions: huh-7, 2 h; procedure, shortened: as §4
[11] = Prodrug activation in human HuH7 cells infected with HCV genotype 1b assessed as ((2R,3R,4R,5R)-5-(4-aminoimidazo[1,2-f][1,2,4]triazin-7-yl)-5-cyano-4-fluoro-3-hydroxy-4-methyltetrahydrofuran-2-yl)methyl tetrahydrogen triphosphate level per million cells at 10 uM after 24 hrs by LC-MS/MS analysis; assay type: cell-based; conditions: huh-7, 24 h; procedure, shortened: as §4
[12] = Inhibition of human DNA polymerase-alpha
[13] = system: RNA-directed RNA polymerase (Hepacivirus hominis), O39930 [UNDEFINED MUTATION]; experiment: Inhibition of HCV genotype 1b wild-type NS5B RNA dependent RNA polymerase S282T mutant relative to control; conditions: Hepatitis C virus subtype 1b
[14] = Inhibition of HCV genotype 1b wild-type NS5B RNA dependent RNA polymerase; design: species or system Hepatitis C virus subtype 1b
[15] = Prodrug activation in human HuH7 cells infected with HCV genotype 1b assessed as ((2R,3R,4R,5S)-5-(4-aminopyrrolo[1,2-f][1,2,4]triazin-7-yl)-4-fluoro-3-hydroxy-4-methyltetrahydrofuran-2-yl)methyl tetrahydrogen monophosphate level at 10 uM after 2 to 24 hrs by LC-MS/MS analysis; assay type: cell-based; conditions: huh-7, 10 µM
[16] = Prodrug activation in human HuH7 cells infected with HCV genotype 1b assessed as ((2R,3R,4R,5S)-5-(4-aminopyrrolo[1,2-f][1,2,4]triazin-7-yl)-4-fluoro-3-hydroxy-4-methyltetrahydrofuran-2-yl)methyl tetrahydrogen diphosphate level at 10 uM after 2 to 24 hrs by LC-MS/MS analysis; assay type: cell-based; conditions: huh-7, 10 µM
[17] = Prodrug activation in human HuH7 cells infected with HCV genotype 1b assessed as ((2R,3R,4R,5S)-5-(4-aminopyrrolo[1,2-f][1,2,4]triazin-7-yl)-4-fluoro-3-hydroxy-4-methyltetrahydrofuran-2-yl)methyl tetrahydrogen triphosphate level per million cells at 10 uM after 2 to 24 hrs by LC-MS/MS analysis; assay type: cell-based; conditions: huh-7, 10 µM; procedure, shortened: as §4
[18] = Inhibition of human RNA polymerase-2
[19] = Hepatitis C virus, genotype 1b, Huh-7

In the case of `CC(C)OC(=O)C1(NP(=O)(OC[C@H]2O[C@@H](c3cnc4c(N)ncnn34)[C@](C)(F)[C@@H]2O)Oc2ccccc2)CCC1` (stereo in doubt; 54), the t1/2 (Plasma) was over 13.2 h, the ERH [1] was 96% and the t1/2 [2] was 0.3 h. The t1/2 [3] was 7.17 h, the permeability [4] was 9.2 ×10⁻⁶ cm/s and the pEC50 (Hepatitis C virus [5]) was 6.13. For the same molecule, the ERH (Liver) was 78%, the permeability [6] was 1.3 ×10⁻⁶ cm/s and the pEC50 (Hepatitis C virus [7]) was 4.51. For the same molecule, the pEC50 (Hepatitis C virus [8]) was 5.14.
For `CCOC(=O)[C@H](C)NP(=O)(OC[C@H]1O[C@@](C#N)(c2ccc3c(N)ncnn23)[C@](C)(F)[C@@H]1O)Oc1ccccc1` (some centres undefined), the Activity (Huh-7) was “Non-Toxic”, the Drug metabolism [9] was 5.8 pmol and the pEC50 (Hepatitis C virus [7]; [19]) was 5.49. The Drug metabolism [10] was 1.6 pmol and the Drug metabolism [11] was 3.3 pmol.
With `C[C@@]1(CO)[C@H](O)CC[C@@]2(C)[C@H]1CC[C@H]1C[C@@H]3C[C@@]12CC[C@]3(O)CO` [APHIDICOLIN] the pIC50 [12] was 5.14.
`C[C@@]1(F)[C@H](O)[C@@H](COP(=O)(O)OP(=O)(O)OP(=O)(O)O)O[C@H]1c1ccc2c(N)ncnn12` showed a fold change (FC) [13] of 2.8, a pEC50 (Hepatitis C virus [7]; [19]) of under 4.05 and a pIC50 [14] of 7.34.
With `CCOC(=O)[C@H](C)NP(=O)(OC[C@H]1O[C@@H](c2ccc3c(N)ncnn23)[C@](C)(F)[C@@H]1O)Oc1ccccc1` (some centres undefined) the Drug metabolism [15] was “Metabolite_Detected”, the Drug metabolism [16] was “Metabolite_Notdetected” and the pEC50 (Hepatitis C virus [7]; [19]) was under 4.05. For the same molecule, the Drug metabolism [17] was under 0.137 pmol.
In the case of `CC[C@H](C)[C@@H]1NC(=O)CNC(=O)[C@@H]2Cc3c([nH]c4cc(O)ccc34)[S+]([O-])C[C@@H](NC(=O)CNC1=O)C(=O)N[C@@H](CC(N)=O)C(=O)N1C[C@H](O)C[C@H]1C(=O)NC([C@@H](C)[C@@H](O)CO)C(=O)N2` (some centres undefined), the pIC50 [18] was 8.62.
